# Laboratory results as given in ChEMBL document CHEMBL1955792, “Potent norovirus inhibitors based on the acyclic sulfamide scaffold” (Bioorg Med Chem, 2012).
# Activity calls are given as the source filed them. The rule behind the calls is not given here.
# Experiments:
# Norovirus [1] = assay: Antiviral activity against Norovirus infected in HG23 cells assessed as inhibition of viral replication at 24 hrs by qRT-PCR analysis; format: functional; conditions: read-out: ED50 (the source's name)
# In short: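 Norwalk virus replicon-bearing HG23 cells were treated with compound, and NV genome levels were quantified by qRT-PCR at 24 h post-treatment. ED50 was derived from the reduction in genome levels. Values are the average of two independent experiments ± standard deviation.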
# [2] = Therapeutic index, ratio of TD50 for human HG23 cells to ED50 for Norovirus infected in HG23 cells; format: cell-based; conditions: for Ratio TD50/ED50: hg23; for selectivity ratio: HG23 cells, read-out: Ratio TD50/ED50
# In short: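 TD50 in HG23 replicon cells was measured with a cell cytotoxicity assay kit after 48 h of treatment. […] The index is TD50 divided by ED50.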
# [3] = Cytotoxicity against human HG23 cells at 48 hrs; format: cell-based; conditions: for CC50 at 48 h: HG23 cells, read-out: TD50; for CC50: hg23, 48 h, 48 h, read-out: TD50 (the source's name)
# In short: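 Norwalk virus replicon-harboring HG23 cells were treated with compound for 48 h, then assayed with a commercial cell cytotoxicity kit. The median toxic dose (TD50) was calculated from this read-out. Values are the average of two independent experiments ± standard deviation.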
# Norovirus [4] = assay: Inhibition of Norovirus 3C protease
Structure (SMILES),"EC50 (Norovirus [1]; Norovirus, HG23, 24 h) [µM]",inhibition (Norovirus [4]),other results
CN(CC(=O)NCCN1CCOCC1)S(=O)(=O)NCc1cccc(Oc2ccccc2)c1 [listing 1 of 2 here],5.2,,Ratio TD50/ED50 [2]: 63; CC50 at 48 h [3]: 320 µM
CSCCC(NS(=O)(=O)NCc1cccc(Oc2ccccc2)c1)C(=O)NCCN1CCOCC1.Cl (racemic; 7d),,,Ratio TD50/ED50 [2]: 54; CC50 [3]: 230 µM
O=C(CNS(=O)(=O)NCc1cccc(Oc2ccccc2)c1)NCc1ccco1,> 10,inactive,
CN(CC(=O)NCCN1CCOCC1)S(=O)(=O)NCc1cccc(Oc2ccccc2)c1.Cl,,,EC50 (Norovirus [1]): 10.1 µM; Ratio TD50/ED50 [2]: 24; CC50 [3]: 235 µM
CSCCC(NS(=O)(=O)NCc1cccc(Oc2ccccc2)c1)C(=O)NCCN1CCOCC1 (racemic; 6d) [listing 1 of 2 here],,inactive,
O=C(CNS(=O)(=O)NCc1cccc(Oc2ccccc2)c1)NCCc1ccccc1,> 10,inactive,
CN(CC(=O)NCCN1CCOCC1)S(=O)(=O)NCc1cccc(Oc2ccccc2)c1 [listing 2 of 2 here],,inactive,
Cl.O=C(CNS(=O)(=O)NCc1cccc(Oc2ccccc2)c1)N1CCN(Cc2ccccc2)CC1,,,EC50 (Norovirus [1]): 5.7 µM; Ratio TD50/ED50 [2]: 21; CC50 [3]: 120 µM
O=C(CN(Cc1ccccc1)S(=O)(=O)NCc1cccc(Oc2ccccc2)c1)NCCN1CCOCC1 [listing 1 of 3 here],3.8,,CC50 at 48 h [3]: 45 µM
COC(=O)C1CCN(C(=O)CNS(=O)(=O)NCc2cccc(Oc3ccccc3)c2)CC1,> 10,inactive,
O=C(O)CCCCN1CCN(Cc2cccc(Oc3ccccc3)c2)S1(=O)=O,6.1,,
O=S1(=O)NCCN1Cc1cccc(Oc2ccccc2)c1,4.1,,
CC(NS(=O)(=O)NCc1cccc(Oc2ccccc2)c1)C(=O)NCCN1CCOCC1 (racemic; 6b) [listing 1 of 2 here],> 10,,
CSCCC(NS(=O)(=O)NCc1cccc(Oc2ccccc2)c1)C(=O)NCCN1CCOCC1 (racemic; 6d) [listing 2 of 2 here],4.5,,selectivity ratio [2]: > 27; CC50 at 48 h [3]: 124 µM
O=C(CNS(=O)(=O)NCc1cccc(Oc2ccccc2)c1)NCCN1CCOCC1 [listing 1 of 3 here],,,EC50 (Norovirus [1]): 5.1 µM; selectivity ratio [2]: 65; CC50 [3]: 330 µM
O=C(CNS(=O)(=O)NCc1cccc(Oc2ccccc2)c1)NCCN1CCOCC1 [listing 2 of 3 here],8.5,,CC50 at 48 h [3]: 165 µM

Structure (SMILES),"EC50 (Norovirus [1]; Norovirus, HG23, 24 h) [µM]",inhibition (Norovirus [4]),other results
CC(NS(=O)(=O)NCc1cccc(Oc2ccccc2)c1)C(=O)NCCN1CCOCC1 (racemic; 6b) [listing 2 of 2 here],,inactive,
O=C(CNS(=O)(=O)NCc1cccc(Oc2ccccc2)c1)NCc1ccccc1,8.1,inactive,CC50 at 48 h [3]: 47 µM
O=C(CNS(=O)(=O)NCc1cccc(Oc2ccccc2)c1)NCCN1CCOCC1 [listing 3 of 3 here],,inactive,
O=C(O)C1CCN(C(=O)CNS(=O)(=O)NCc2cccc(Oc3ccccc3)c2)CC1,> 10,inactive,
CCOC(=O)N1CCN(C(=O)CNS(=O)(=O)NCc2cccc(Oc3ccccc3)c2)CC1,8.2,inactive,CC50 at 48 h [3]: 130 µM
O=C(CN(Cc1ccccc1)S(=O)(=O)NCc1cccc(Oc2ccccc2)c1)NCCN1CCOCC1 [listing 2 of 3 here],,inactive,
O=C(CNS(=O)(=O)NCc1cccc(Oc2ccccc2)c1)NC1CCC(C(=O)O)CC1 (configuration not stated),> 10,inactive,
CC(NS(=O)(=O)NCc1cccc(Oc2ccccc2)c1)C(=O)NCCN1CCOCC1 (racemic; 7b),,inactive,
O=C(CNS(=O)(=O)NCc1cccc(Oc2ccccc2)c1)N1CCN(Cc2ccccc2)CC1 [listing 1 of 2 here],,inactive,
CSCCC(NS(=O)(=O)NCc1cccc(Oc2ccccc2)c1)C(=O)NCCN1CCOCC1 (racemic; 7d),,inactive,
O=S1(=O)N(CCN2CCOCC2)CCN1Cc1cccc(Oc2ccccc2)c1,4.2,,CC50 at 48 h [3]: 51 µM
O=C(CNS(=O)(=O)NCc1cccc(Oc2ccccc2)c1)N1CCN(Cc2ccccc2)CC1 [listing 2 of 2 here],5.5,,selectivity ratio [2]: 26; CC50 at 48 h [3]: 145 µM
CCCC(NS(=O)(=O)NCc1cccc(Oc2ccccc2)c1)C(=O)NCCN1CCOCC1 (racemic),> 10,inactive,
COC(=O)CNS(=O)(=O)NCc1cccc(Oc2ccccc2)c1,> 10,inactive,
COC(=O)C1CCC(NC(=O)CNS(=O)(=O)NCc2cccc(Oc3ccccc3)c2)CC1 (configuration not stated),> 10,inactive,CC50 at 48 h [3]: 75 µM
O=C(CN(Cc1ccccc1)S(=O)(=O)NCc1cccc(Oc2ccccc2)c1)NCCN1CCOCC1 [listing 3 of 3 here],,,EC50 (Norovirus [1]): 3.9 µM; CC50 [3]: 55 µM
